{"source": "ChEMBL document CHEMBL1255259", "about": "“Phosphorothioate-modified oligodeoxynucleotides inhibit human cytomegalovirus replication by blocking virus entry” (Antimicrob Agents Chemother, 2008)", "key": {"Human betaherpesvirus 5 [1]": {"system": "Human betaherpesvirus 5", "assay": "Antimicrobial activity against Human cytomegalovirus AD169 infected in 0.1 uM compound pretreated HELF assessed as inhibition of viral replication measured after 6 days post-infection", "format": "functional, organism-based", "in_short": "(§1)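 HELF pretreated with ODN 1 h before infection with HCMV AD169 (MOI 1); ODN kept in medium after 2 h adsorption at 37°C. At 6 days p.i., cells plus supernatants sonicated and titrated by plaque assay on HELF; plaques counted microscopically, expressed as PFU/ml (log10) or % of control. IC50/IC90 by linear regression; duplicate wells, three independent experiments, means ± SD.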"}, "Human betaherpesvirus 5 [2]": {"system": "Human betaherpesvirus 5", "assay": "Antimicrobial activity against 0.1 uM compound pretreated Human cytomegalovirus AD169 infected in HELF assessed as reduction in viral titer 37 degC", "format": "functional, organism-based", "in_short": "(§2)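 HCMV AD169 (10^4 PFU) incubated with ODN at 0.1 μM at 4 or 37°C for various times; samples then diluted to bring ODN below an antivirally active level; residual infectivity titrated by plaque assay on HELF. Means ± SD of three independent experiments.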"}, "Human betaherpesvirus 5 [3]": {"system": "Human betaherpesvirus 5", "assay": "Antimicrobial activity against 0.1 uM compound pretreated Human cytomegalovirus AD169 infected in HELF assessed as reduction in viral titer at 4 degC", "format": "functional, organism-based", "in_short": "as §2"}, "Human betaherpesvirus 5 [4]": {"system": "Human betaherpesvirus 5", "assay": "Antimicrobial activity against Human herpesvirus 5 strain AD169 infected in HELF assessed as pp65 nuclear localization at 0.1 uM after 2 hrs […]", "format": "functional, organism-based"}, "[5]": {"assay": "Cytotoxicity against HELF assessed as cell viability after 6 days by MTT assay", "format": "cell-based", "settings": "human, HELF cells", "in_short": "(§3)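 HELF exposed to rising ODN concentrations (up to 10 μM) for 6 days; viable cells measured by MTT. CC50 taken as concentration that cuts viability to 50%.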"}, "unidentified adenovirus": {"system": "unidentified adenovirus", "assay": "Antimicrobial activity against unidentified adenovirus infected in compound pretreated HELF assessed as inhibition of viral replication", "format": "functional, organism-based", "in_short": "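HELF pretreated 1 h with ODN (0.1 or 1 μM), infected with an adenovirus clinical isolate (MOI 1); ODN kept after 2 h adsorption. Harvest at 4 days p.i., sonication, plaque titration on HELF. Means ± SD, three experiments.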"}, "[6]": {"assay": "Antimicrobial activity against Murine cytomegalovirus (strain Smith) infected in compound pretreated mouse NIH 3T3 cells assessed as inhibition of viral replication", "format": "functional, cell-based", "settings": "Murid betaherpesvirus 1, NIH3T3", "in_short": "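NIH 3T3 pretreated 1 h with ODN, infected with MCMV Smith (MOI 1); ODN kept after 2 h adsorption at 37°C. Harvest at 6 days p.i., sonication, plaque assay on NIH 3T3; IC50 from plaque reduction. Means ± SD, three experiments.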"}, "Human betaherpesvirus 5 [7]": {"system": "Human betaherpesvirus 5", "assay": "Antimicrobial activity against Human cytomegalovirus AD169 infected in HELF assessed as inhibition of viral replication at 0.1 uM measured after 6 days post-infection", "format": "functional, organism-based"}, "[8]": {"assay": "Cytotoxicity against HELF assessed as cell viability by MTT assay after 6 days at <=10 uM", "format": "cell-based", "settings": "human, 144 h", "in_short": "as §3"}, "[9]": {"system": "Vesicular stomatitis Indiana virus", "assay": "Antimicrobial activity against Vesicular stomatitis Indiana virus infected in compound pretreated HELF assessed as inhibition of viral replication", "format": "functional, organism-based", "in_short": "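HELFs exposed to ODN (0.1 or 1 μM) for 1 h, then infected with VSV serotype Indiana at MOI 1 (2 h adsorption, 37°C). ODN kept in the medium until 48 h p.i. Cells and supernatants were pooled, sonicated and titrated by plaque assay on HELFs. Data are means ± standard deviations of three independent experiments, duplicate wells.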"}, "Human betaherpesvirus 5 [10]": {"system": "Human betaherpesvirus 5", "assay": "Antimicrobial activity against Human cytomegalovirus AD169 infected in HELF assessed as inhibition of viral replication at 1 uM measured after 6 days post-infection", "format": "functional, organism-based"}, "Human betaherpesvirus 5 [11]": {"system": "Human betaherpesvirus 5", "assay": "Antimicrobial activity against Human cytomegalovirus AD169 infected in 1 uM compound pretreated HELF assessed as inhibition of viral replication measured after 6 days post-infection", "format": "functional, organism-based", "in_short": "as §1"}, "Human alphaherpesvirus 1 [12]": {"system": "Human alphaherpesvirus 1", "assay": "Antimicrobial activity against Human herpesvirus 1 infected in compound pretreated HELF assessed as inhibition of viral replication at 1 uM", "format": "functional, organism-based", "in_short": "(§4)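 HELF pretreated with ODN (0.1 or 1 μM) 1 h before infection with a clinical HSV-1 isolate at MOI 0.1; ODN kept in medium after 2 h adsorption. Harvest at 48 h p.i., sonication, plaque titration on Vero cells. Means ± SD of three independent experiments.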"}, "Human alphaherpesvirus 1 [13]": {"system": "Human alphaherpesvirus 1", "assay": "Antimicrobial activity against Human herpesvirus 1 infected in compound pretreated HELF assessed as inhibition of viral replication at 0.1 uM", "format": "functional, organism-based", "in_short": "as §4"}, "Human betaherpesvirus 5 [14]": {"system": "Human betaherpesvirus 5", "assay": "Antimicrobial activity against Human cytomegalovirus AD169 infected in compound pretreated HELF assessed as inhibition of viral replication measured after 6 days post-infection", "format": "functional, organism-based", "settings": "Human betaherpesvirus 5, AD169, HELF", "in_short": "as §1"}}, "note": "Activity calls are given as the source filed them. No cut-off for these calls is given here.", "data": [{"smiles": "Cc1cn([C@H]2C[C@H](OP(O)(O)=S)[C@@H](COP(O)(=S)O[C@H]3C[C@H](n4cc(C)c(=O)[nH]c4=O)O[C@@H]3COP(O)(=S)O[C@H]3[C@@H](O)[C@H](n4ccc(N)nc4=O)O[C@@H]3COP(O)(=S)O[C@H]3[C@@H](O)[C@H](n4cnc5c(=O)[nH]c(N)nc54)O[C@@H]3COP(O)(=S)O[C@H]3C[C@H](n4cc(C)c(=O)[nH]c4=O)O[C@@H]3COP(O)(=S)O[C@H]3[C@@H](O)[C@H](n4cnc5c(=O)[nH]c(N)nc54)O[C@@H]3COP(O)(=S)O[C@H]3C[C@H](n4cc(C)c(=O)[nH]c4=O)O[C@@H]3COP(O)(=S)O[C@H]3C[C@H](n4cc(C)c(=O)[nH]c4=O)O[C@@H]3COP(O)(=S)O[C@H]3C[C@H](n4cc(C)c(=O)[nH]c4=O)O[C@@H]3COP(O)(=S)O[C@H]3C[C@H](n4cc(C)c(=O)[nH]c4=O)O[C@@H]3COP(O)(=S)O[C@H]3[C@@H](O)[C@H](n4ccc(N)nc4=O)O[C@@H]3COP(O)(=S)O[C@H]3[C@@H](O)[C@H](n4cnc5c(=O)[nH]c(N)nc54)O[C@@H]3COP(O)(=S)O[C@H]3C[C@H](n4cc(C)c(=O)[nH]c4=O)O[C@@H]3COP(O)(=S)O[C@H]3[C@@H](O)[C@H](n4cnc5c(=O)[nH]c(N)nc54)O[C@@H]3COP(O)(=S)O[C@H]3C[C@H](n4cc(C)c(=O)[nH]c4=O)O[C@@H]3COP(O)(=S)O[C@H]3C[C@H](n4cc(C)c(=O)[nH]c4=O)O[C@@H]3COP(O)(=S)O[C@H]3C[C@H](n4cc(C)c(=O)[nH]c4=O)O[C@@H]3COP(O)(=S)O[C@H]3C[C@H](n4cc(C)c(=O)[nH]c4=O)O[C@@H]3COP(O)(=S)O[C@H]3[C@@H](O)[C@H](n4ccc(N)nc4=O)O[C@@H]3COP(O)(=S)O[C@H]3[C@@H](O)[C@H](n4cnc5c(=O)[nH]c(N)nc54)O[C@@H]3COP(O)(=S)O[C@H]3C[C@H](n4cc(C)c(=O)[nH]c4=O)O[C@@H]3COP(O)(=S)O[C@H]3[C@@H](O)[C@H](n4ccc(N)nc4=O)O[C@@H]3COP(O)(=S)O[C@H]3[C@@H](O)[C@H](n4cnc5c(=O)[nH]c(N)nc54)O[C@@H]3COP(O)(=S)O[C@H]3C[C@H](n4cc(C)c(=O)[nH]c4=O)O[C@@H]3CO)O2)c(=O)[nH]c1=O", "note": "(stereo partly specified)", "values": [{"measurement": "inhibition", "setting": "Human betaherpesvirus 5 [1]", "result": "Active"}, {"measurement": "inhibition", "setting": "Human betaherpesvirus 5 [2]", "result": "inactive"}, {"measurement": "inhibition", "setting": "Human betaherpesvirus 5 [3]", "result": "inactive"}, {"measurement": "inhibition", "setting": "Human betaherpesvirus 5 [4]", "result": "Active"}, {"measurement": "CC50 at 144 h", "setting": "[5]", "result": "> 10000", "unit": "nM"}, {"measurement": "inhibition", "setting": "unidentified adenovirus", "result": "inactive"}, {"measurement": "IC50", "setting": "[6]", "result": 20, "unit": "nM"}, {"measurement": "inhibition", "setting": "Human betaherpesvirus 5 [7]", "result": "inactive"}, {"measurement": "Activity", "setting": "[8]", "result": "Non-toxic"}, {"measurement": "inhibition", "setting": "[9]", "result": "inactive"}, {"measurement": "inhibition", "setting": "Human betaherpesvirus 5 [10]", "result": "inactive"}, {"measurement": "inhibition", "setting": "Human betaherpesvirus 5 [11]", "result": "Active"}, {"measurement": "inhibition", "setting": "Human alphaherpesvirus 1 [12]", "result": "inactive"}, {"measurement": "inhibition", "setting": "Human alphaherpesvirus 1 [13]", "result": "inactive"}, {"measurement": "IC50", "setting": "Human betaherpesvirus 5 [14]", "result": 30, "unit": "nM"}, {"measurement": "IC90", "setting": "Human betaherpesvirus 5 [14]", "result": 220, "unit": "nM"}]}]}
